Assay outcomes (PubChem BioAssay)
Sampled rows, rich in hits. Any-hit rate of the full collection: about 2.7%.
TPT1 inh: Candida albicans TPT1 enzyme inhibitors, primary screen, biochemical, fluorescence polarization. 300,000 tested, 0.81% active. inhibition, % at 5 µM. recombinant caTPT1, FP RNA substrate dephosphorylation;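 active = inhibition above the mean of all tested compounds plus 3 SD, set per screening campaign, cut at about 24% in these data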
PP1 counter: PP1-alpha phosphatase inhibitors, primary screen, counter-screen for PP5 inhibitor project, biochemical, fluorescence, OMFP substrate, single point; AID 2235, 2010; 320,000 tested, 0.9% active; inhibition, % at 6.7 µM; purified PP1alpha;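 active = inhibition above the mean inhibition of all tested compounds plus 3 SD, computed separately for each screening campaign, cut at about 15% in these data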
Target sequence (P62136 whole entry, looked up): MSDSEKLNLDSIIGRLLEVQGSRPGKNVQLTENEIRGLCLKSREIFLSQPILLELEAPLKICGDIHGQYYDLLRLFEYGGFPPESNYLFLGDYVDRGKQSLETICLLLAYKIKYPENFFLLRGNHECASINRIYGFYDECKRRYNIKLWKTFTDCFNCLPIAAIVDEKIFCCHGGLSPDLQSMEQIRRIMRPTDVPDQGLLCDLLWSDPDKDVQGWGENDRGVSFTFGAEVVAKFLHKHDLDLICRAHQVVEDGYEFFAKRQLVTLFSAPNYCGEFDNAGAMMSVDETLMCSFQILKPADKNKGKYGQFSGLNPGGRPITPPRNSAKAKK
Rpn11 block: Rpn11 (PSMD14) deubiquitinase inhibitors, primary screen, biochemical, fluorescence polarization, uHTS; human 26S proteasome, Ub4-pepOG fluorescence polarization; 20S core pre-blocked with epoxomicin; inhibition, % at 20 µM; 360,000 tested, 0.59% active; AID 588493, 2011;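 active = inhibition at 20 µM, scaled to each plate's controls, above about 33%, limit read from the data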
HNF4A DNA FP: change in binding of human HNF4A to DNA, primary screen, biochemical, fluorescence polarization, FITC-DNA; activity change, % at 10 µM; Hepatocyte nuclear factor 4-alpha (Homo sapiens), P41235; 1 h; 360,000 tested, 0.3% active; in the data active = activity change above about 30%, passing the limit was not always enough
NadD block: inhibitors of S. aureus NadD, primary screen, biochemical, colorimetric, uHTS; purified NadD enzyme, colorimetric absorbance read-out; inhibition, % at 20 µM; 360,000 tested, 0.78% active; in the data active = inhibition above about 26%
CSN deneddyl inh: inhibitors of CSN-mediated cullin deneddylation, primary screen, biochemical, fluorescence polarization, uHTS | COP9 signalosome complex subunit 5 (Homo sapiens), Q92905 | Purified CSN, SCF-Nedd8-OG deneddylation | inhibition, % at 12.5 µM | 360,000 tested, 0.38% active;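 active = pattern-corrected inhibition above about 35%, with an unprinted fluorescence ratio check between 0.5 and 1.5, limit read from the data, passing the limit was not always enough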
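Material: human Csn5 produced in HEK293T cells; Input: enzyme 0.24 nM; Reagent: SCFSkp2-Nedd8OG substrate at 10 nM final; Dosing: 12.5 µM compound; Incubation: 90 min reaction at room temperature; Detection: fluorescence polarization of the substrate; Evaluation: % inhibition of substrate cleavage by Csn5; Control set: substrate-only high control, full reaction low control.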
NadD conf: inhibitors of S. aureus NadD, confirmation, biochemical, colorimetric, single concentration. shares compounds with NadD block. purified S. aureus NadD, colorimetric enzyme assay. inhibition, % at 20 µM. 2,000 tested, 13% active. AID 624309, 2012; in the data active = inhibition mostly above about 42%, no sharp cut-off; inactive = mostly below about 42%
Numbers stand for hits; – = inactive; · = no result shown.

SMILES	TPT1 inh	PP1 counter	Rpn11 block	HNF4A DNA FP	NadD block	CSN deneddyl inh	NadD conf
CCc1ccc(CN2CCN(c3ncccn3)CC2)cc1	–	–	–	–	–	–	·
CC1(C)CCC[C@]2(C)[C@H]3Cc4cc(O)ccc4O[C@]3(C)CC[C@@H]12	·	·	–	–	–	–	·
CCOc1ccccc1N1CCN(C(=O)CN2C(=O)NC3(CCCC3)C2=O)CC1	–	–	–	–	–	–	·
COCCn1c(=NC(=O)c2nc3ccccc3s2)sc2cc(S(C)(=O)=O)ccc21	–	–	–	–	–	–	·
NS(=O)(=O)c1cccc(NC(=O)COC(=O)c2cc(-c3ccc(Cl)cc3)nc3ccccc23)c1	–	–	–	–	32	–	–
Cc1ccc(-c2cc(-c3ccc(C)o3)nc(N)c2C#N)cc1	–	–	–	–	58	–	62
O=C(Nc1cccc(C(F)(F)F)c1)Nn1cnnc1	·	·	–	–	–	–	·
CC1(C)Cc2c(c(N3CCOCC3)nc3sc(C(=O)Nc4ccc(Cl)cc4)c(N)c23)CO1	–	–	–	–	–	–	·
COc1ccccc1CN=Cc1[nH]c2ccc(Br)c(Cl)c2c1O	–	–	·	–	–	–	·
CC(C)C[C@H]1CNC(=O)C(=O)N1C[C@@H]1CCCN1C[C@H](Cc1ccc(O)cc1)N1C[C@H](Cc2ccccc2)N(CC2CCCCCC2)C(=O)C1=O	·	·	·	–	34	–	–
CC(=O)NC(c1ccccc1)c1cc([N+](=O)[O-])c2cccnc2c1O (centres undefined)	–	–	–	–	–	–	·
CCCC1CC(C(=O)NC(C(C)Cl)C2OC(SC)C(O)C(O)C2O)N(C)C1 (centres undefined)	–	–	–	–	–	–	·
COc1ccc(/C=N/NC(=O)c2ccn[nH]2)cc1COc1ccc([N+](=O)[O-])c(C)c1	–	–	–	–	30.9	–	–
CCCCC(=O)Nc1ccc(C)c(S(=O)(=O)N2CCCCCC2)c1	·	–	–	–	–	–	·
CCN(CC)CCN(C(=O)CCS(=O)(=O)c1ccccc1)c1nc2cc3c(cc2s1)OCO3	–	–	–	–	–	–	·
Cc1ccc(-c2cc(-c3ccc(Cl)cc3)c(C#N)c(N)n2)o1	–	–	–	–	59	–	71
NC(=O)[C@@H]1CC2(CC(c3cccc(NC(=O)CC(c4ccccc4)c4ccccc4)c3)=NO2)CN1C(=O)c1ccc(Cl)cc1 (some centres undefined)	–	–	–	–	31.6	–	–
CN(/C=C/C(=C/C=[N+](C)c1ccccc1)OCCCS(=O)(=O)[O-])c1ccccc1	–	–	·	–	–	–	·
O=C(N/N=C/c1ccc([N+](=O)[O-])o1)c1cc(-c2cccc(Br)c2)nc2ccccc12	–	16	–	–	72	–	–
Cc1cccn2c(=O)c3cc(S(=O)(=O)c4ccc(Br)cc4)c(=N)n(C4CCCCC4)c3nc12	–	–	–	–	27	–	–
CCc1ccc[n+](-c2nc3ccccc3nc2C(=C=[N-])C#N)c1	–	–	–	–	–	–	·
CC(C)(C)S(=O)N1Cc2cc(C(=O)NCc3ccc(Oc4ccccc4)cc3)nc(-c3cccc(-c4cc5ccccc5o4)c3)c2[C@H]1CCO (some centres undefined)	·	·	–	–	35	–	–
O=C(O)c1ccccc1NS(=O)(=O)c1ccc(NN=Cc2cccc(Cl)c2)c([N+](=O)[O-])c1	·	·	–	–	31	–	–
Cc1cc(C(=O)NNC(=O)c2ccc(F)cc2)c(C)s1	·	·	–	–	–	–	·
COc1ccc(/C=C/C(=O)NC(=S)NNC(=O)[C@H]2C[C@@H]2c2ccccc2)cc1OC	–	–	–	–	59	–	–
SMILES	TPT1 inh	PP1 counter	Rpn11 block	HNF4A DNA FP	NadD block	CSN deneddyl inh	NadD conf
Cc1cccn2c(=O)c3cc(S(=O)(=O)c4ccc(F)cc4)c(=N)n(Cc4ccco4)c3nc12	–	–	–	–	35	–	–
CCOc1cc(/C=C2\SC(=O)N(CC(=O)Nc3ccccc3F)C2=O)cc([N+](=O)[O-])c1O	–	–	–	–	–	–	·
C=C(C)[C@@H]1CCC2(C(=O)O)CC[C@]3(C)[C@H](CC[C@@H]4[C@@]5(C)CCC(=O)C(C)(C)[C@@H]5CC[C@]43C)[C@@H]12 (some centres undefined)	–	–	–	–	48	–	–
CCC(NC(=S)NCc1ccc(F)cc1)c1ccccc1 (centres undefined)	–	–	–	–	–	–	·
COc1ccc(S(=O)(=O)NCc2cccnc2)cc1NC(=O)c1ccccc1C	·	·	64.0	–	83.1	–	–
COc1ccc(C=NNc2ccc([N+](=O)[O-])cc2S(=O)(=O)Nc2ccccc2C(=O)O)cc1OC	·	·	–	–	–	–	·
CSc1ccc(CN2CCC(n3nccc3NC(=O)CCCc3ccccc3)CC2)cc1	–	–	–	–	–	–	·
O=C(CCCn1cncn1)N1CCCC(N2CCN(c3ccccc3F)CC2)C1 (centres undefined)	–	–	–	–	–	–	·
CC1=NN(c2nc3ccccc3[nH]2)C(=O)C1Cc1ccccc1 (centres undefined)	–	–	–	–	–	–	·
N#CCC(=O)N1CC2(CC(c3cccc(NC(=O)COc4ccc(Cl)cc4)c3)=NO2)C[C@@H]1C(N)=O (some centres undefined)	–	–	–	–	–	–	·
Cc1[nH]c2ccccc2c1/C=N/NC(=O)c1ccccc1	–	–	–	–	–	–	·
CCCCCC[N+](C)(C)CCSSCC[N+](C)(C)CCCCCC	–	–	–	–	–	–	·
